Source: ChEMBL document CHEMBL2169847, “New tricks for an old natural product: discovery of highly potent evodiamine derivatives as novel antitumor agents by systemic structure-activity relationship analysis and biological evaluations” (J Med Chem, 2012)
The source made the active and inactive calls. The rule behind the calls is not given here.

Assays:
MDA-MB-435 = experiment: Cytotoxicity against human MDA-MB-435 cells incubated for 72 hrs by MTT assay; format: functional; conditions: MDA-MB-435, 72 h
Outline: (§1)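 MTT assay. Cells seeded at 5 × 10³/well and grown 24 h at 37 °C, 5% CO₂. Compounds added at several concentrations in triplicate wells, with 0.1% DMSO control, for 72 h. MTT then added for 4 h, formazan dissolved in DMSO, and absorbance read at 570 nm. GI₅₀ by Logit method; three experiments.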

HCT-116 = experiment: Cytotoxicity against human HCT116 cells incubated for 72 hrs by MTT assay; format: functional; conditions: HCT-116, 72 h; outline: as §1
A549 = experiment: Cytotoxicity against human A549 cells incubated for 72 hrs by MTT assay; format: functional; conditions: A549, 72 h; outline: as §1
[1] = biological target: T1, DNA topoisomerase 1 (Homo sapiens) (UniProt P11387); experiment: Inhibition of Top1 assessed as suppression of supercoiled pBR322 DNA relaxation measuring appearance of short DNA fragments at 100 uM incubated for 15 mins by electrophoresis method
T1 sequence (whole entry): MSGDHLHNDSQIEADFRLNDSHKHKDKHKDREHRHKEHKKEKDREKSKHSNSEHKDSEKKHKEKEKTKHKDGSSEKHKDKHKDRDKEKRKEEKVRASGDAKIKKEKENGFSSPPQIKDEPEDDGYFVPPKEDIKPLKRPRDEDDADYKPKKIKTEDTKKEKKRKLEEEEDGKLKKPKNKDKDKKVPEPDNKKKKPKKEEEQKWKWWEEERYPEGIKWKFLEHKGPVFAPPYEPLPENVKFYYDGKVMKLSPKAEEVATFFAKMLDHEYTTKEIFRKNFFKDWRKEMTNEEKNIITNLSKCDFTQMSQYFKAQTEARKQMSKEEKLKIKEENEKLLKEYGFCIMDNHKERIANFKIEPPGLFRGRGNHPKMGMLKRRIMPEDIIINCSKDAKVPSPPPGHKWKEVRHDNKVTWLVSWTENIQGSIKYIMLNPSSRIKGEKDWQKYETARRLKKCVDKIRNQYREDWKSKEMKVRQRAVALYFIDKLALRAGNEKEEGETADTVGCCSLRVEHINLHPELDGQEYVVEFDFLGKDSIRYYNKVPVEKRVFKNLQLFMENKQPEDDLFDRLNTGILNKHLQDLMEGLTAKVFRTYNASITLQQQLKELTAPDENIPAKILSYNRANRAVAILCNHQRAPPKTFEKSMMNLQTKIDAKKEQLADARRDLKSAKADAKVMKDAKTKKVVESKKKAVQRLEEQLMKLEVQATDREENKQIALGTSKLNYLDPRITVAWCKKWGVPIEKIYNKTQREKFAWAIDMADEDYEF

[2] = biological target: DNA topoisomerase 2-alpha (Homo sapiens) (UniProt P11388); experiment: Inhibition of human Top2alpha assessed as suppression of supercoiled pBR322 DNA relaxation at 50 uM incubated for 30 mins by electrophoresis method
DNA topoisomerase 2-alpha (Homo sapiens), sequence (P11388 whole entry): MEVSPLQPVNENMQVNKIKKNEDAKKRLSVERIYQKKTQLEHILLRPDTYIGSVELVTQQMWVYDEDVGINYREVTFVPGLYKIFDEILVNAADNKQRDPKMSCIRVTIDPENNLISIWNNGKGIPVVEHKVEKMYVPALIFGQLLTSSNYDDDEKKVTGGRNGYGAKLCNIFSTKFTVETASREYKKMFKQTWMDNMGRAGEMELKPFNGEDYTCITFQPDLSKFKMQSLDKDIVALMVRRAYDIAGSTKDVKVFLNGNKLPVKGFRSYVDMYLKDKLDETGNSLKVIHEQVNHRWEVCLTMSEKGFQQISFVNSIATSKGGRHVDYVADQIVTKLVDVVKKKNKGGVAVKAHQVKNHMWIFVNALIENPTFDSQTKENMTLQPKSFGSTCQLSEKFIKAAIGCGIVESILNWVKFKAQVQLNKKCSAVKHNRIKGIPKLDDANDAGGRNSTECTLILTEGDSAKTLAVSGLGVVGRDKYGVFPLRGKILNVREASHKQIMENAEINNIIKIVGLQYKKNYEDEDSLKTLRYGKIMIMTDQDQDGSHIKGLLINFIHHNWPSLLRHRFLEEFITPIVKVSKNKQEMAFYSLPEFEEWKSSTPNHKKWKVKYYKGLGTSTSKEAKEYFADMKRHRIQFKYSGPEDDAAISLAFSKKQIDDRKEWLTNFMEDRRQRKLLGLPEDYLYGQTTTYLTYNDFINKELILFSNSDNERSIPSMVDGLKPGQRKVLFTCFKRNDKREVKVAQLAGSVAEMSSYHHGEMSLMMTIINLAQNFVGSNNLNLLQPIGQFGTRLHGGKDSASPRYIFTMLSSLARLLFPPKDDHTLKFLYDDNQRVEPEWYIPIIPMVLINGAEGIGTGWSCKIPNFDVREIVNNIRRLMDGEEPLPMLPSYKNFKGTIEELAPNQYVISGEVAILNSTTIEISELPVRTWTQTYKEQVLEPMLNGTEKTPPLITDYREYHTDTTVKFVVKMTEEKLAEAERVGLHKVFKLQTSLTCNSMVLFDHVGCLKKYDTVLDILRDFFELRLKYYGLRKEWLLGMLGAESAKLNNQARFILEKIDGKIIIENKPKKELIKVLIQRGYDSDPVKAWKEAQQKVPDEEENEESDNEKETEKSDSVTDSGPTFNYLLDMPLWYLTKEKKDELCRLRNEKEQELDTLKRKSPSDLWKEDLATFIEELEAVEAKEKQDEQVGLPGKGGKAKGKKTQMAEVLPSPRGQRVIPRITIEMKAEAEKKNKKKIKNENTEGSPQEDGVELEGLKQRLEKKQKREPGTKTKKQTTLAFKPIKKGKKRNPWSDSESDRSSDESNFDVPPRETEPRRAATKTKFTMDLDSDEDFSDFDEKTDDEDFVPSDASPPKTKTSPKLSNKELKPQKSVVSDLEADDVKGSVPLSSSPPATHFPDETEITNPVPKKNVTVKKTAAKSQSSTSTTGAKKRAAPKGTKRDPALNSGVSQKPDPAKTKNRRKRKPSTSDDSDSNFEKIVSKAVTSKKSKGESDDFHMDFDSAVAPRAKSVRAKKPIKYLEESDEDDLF

Compound: COc1ccc2[nH]c3c(c2c1)CCN1C(=S)c2ccccc2N(C)C31 (configuration not stated)
- GI50 (MDA-MB-435): 3.69 µM
- GI50 (HCT-116): 21.4 µM
- GI50 (A549): 106 µM

Compound: CCc1c2c(nc3ccc(OC(=O)N4CCC(N5CCCCC5)CC4)cc13)-c1cc3c(c(=O)n1C2)COC(=O)[C@]3(O)CC [IRINOTECAN]
- GI50 (MDA-MB-435): 12.2 µM
- GI50 (HCT-116): 7.1 µM
- GI50 (A549): 5 µM

Compound: CN1c2ccccc2C(=O)N2CCc3c(n(C(=O)c4ccc(Cl)cc4)c4ccc(O)cc34)C21 (configuration not stated)
- GI50 (MDA-MB-435): < 0.002 µM
- GI50 (HCT-116): 0.05 µM
- GI50 (A549): 26.6 µM

Compound: CN1c2ccc([N+](=O)[O-])cc2C(=O)N2CCc3c([nH]c4ccccc34)C21 (configuration not stated)
- GI50 (MDA-MB-435): > 200 µM
- GI50 (HCT-116): > 200 µM
- GI50 (A549): > 200 µM

Compound: COc1ccc2c(c1)C(=O)N1CCc3c([nH]c4ccc(OC)cc34)C1N2C (configuration not stated)
- GI50 (MDA-MB-435): 9.8 µM
- GI50 (HCT-116): 0.033 µM
- GI50 (A549): > 200 µM

Compound: O=C1c2ccccc2OC2c3c(c4ccccc4n3C(=O)c3ccc(Cl)cc3)CCN12 (configuration not stated)
- GI50 (MDA-MB-435): > 200 µM
- GI50 (HCT-116): > 200 µM
- GI50 (A549): > 200 µM

Compound: CN1c2ccc(NC(=O)C3CC3)cc2C(=O)N2CCc3c([nH]c4ccccc34)C21 (configuration not stated)
- GI50 (MDA-MB-435): > 200 µM
- GI50 (HCT-116): 187 µM
- GI50 (A549): > 200 µM

Compound: COc1ccc2[nH]c3c(c2c1)CCN1C(=O)c2cc(F)ccc2N(C)C31 (configuration not stated)
- GI50 (MDA-MB-435): < 0.003 µM
- GI50 (HCT-116): 0.78 µM
- GI50 (A549): 200 µM

Compound: CN1c2ccccc2C(=O)N2CCc3c([nH]c4ccc(I)cc34)C21 (configuration not stated)
- GI50 (MDA-MB-435): 0.26 µM
- GI50 (HCT-116): 0.78 µM
- GI50 (A549): 11.4 µM

Compound: CN1c2ccc(N3CCC3)cc2C(=O)N2CCc3c([nH]c4ccccc34)C21 (configuration not stated)
- GI50 (MDA-MB-435): 0.2 µM
- GI50 (HCT-116): 3.85 µM
- GI50 (A549): > 200 µM

Compound: COc1ccc2[nH]c3c(c2c1)CCN1C(=O)c2cc([N+](=O)[O-])ccc2N(C)C31 (configuration not stated)
- GI50 (MDA-MB-435): > 200 µM
- GI50 (HCT-116): 0.15 µM
- GI50 (A549): > 200 µM

Compound: CN1c2cc(Cl)ccc2C(=O)N2CCc3c([nH]c4ccccc34)C21 (configuration not stated)
- GI50 (MDA-MB-435): > 200 µM
- GI50 (HCT-116): > 200 µM
- GI50 (A549): > 200 µM

Compound: COc1ccc2c(c1)c1c(n2C(=O)c2ccc(Cl)cc2)C2N(CC1)C(=O)c1ccccc1N2C (configuration not stated)
- GI50 (MDA-MB-435): 11.8 µM
- GI50 (HCT-116): 71 µM
- GI50 (A549): 87.2 µM

Compound: COc1ccc2[nH]c3c(c2c1)CCN1C(=O)c2cc(F)ccc2NC31 (configuration not stated)
- GI50 (MDA-MB-435): 18.5 µM
- GI50 (HCT-116): 26.7 µM
- GI50 (A549): 60.1 µM

Compound: CN1c2ccc(O)cc2C(=O)N2CCc3c([nH]c4ccccc34)C21 (configuration not stated)
- inhibition [1]: Active
- GI50 (MDA-MB-435): < 0.003 µM
- GI50 (HCT-116): 0.013 µM
- GI50 (A549): > 200 µM
- inhibition [2]: inactive

Compound: CN1c2ccc(N)cc2C(=O)N2CCc3c([nH]c4ccccc34)C21 (configuration not stated)
- inhibition [1]: Active
- GI50 (MDA-MB-435): 0.15 µM
- GI50 (HCT-116): 8.92 µM
- GI50 (A549): > 200 µM

Compound: CN1c2cccc(O)c2C(=O)N2CCc3c([nH]c4ccccc34)C21 (configuration not stated)
- inhibition [1]: Active
- GI50 (MDA-MB-435): 0.24 µM
- GI50 (HCT-116): 2.14 µM
- GI50 (A549): 62.4 µM
- inhibition [2]: Active

Compound: COc1ccc2[nH]c3c(c2c1)CCn1c-3nc2ccc(F)cc2c1=O
- GI50 (MDA-MB-435): > 200 µM
- GI50 (HCT-116): 138 µM
- GI50 (A549): > 200 µM

Compound: COc1ccc2c(c1)C(=O)N1CCc3c([nH]c4ccccc34)C1N2C (configuration not stated)
- GI50 (MDA-MB-435): 0.29 µM
- GI50 (HCT-116): 1.25 µM
- GI50 (A549): 0.94 µM
